Data set [1] addresses BSA (Bos taurus, UniProt P02769). It counts as binding, bovine. The note with it: 2–10 μM quencher, BSA 2 μM. In outline: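 BSA (2 μM) titrated with test compound at 0, 2, 4, 6, 8, 10 μM (0–20 μM for one reagent). Site competition used phenylbutazone, ibuprofen or digitoxin (2 μM final) added before the test compound. Steady-state BSA fluorescence was measured without and with quencher. Kq, Kb and n were calculated from the quenching formulas, taking biomolecule average lifetime as 10−8 s.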

Data set [2] relates to VX2 orthotopic liver tumors. Nature of the data set: Rabbit VX2 orthotopic liver tumor model, DSA-guided arterial infusion, PET/CT. Format: in vivo, New Zealand White rabbits. The following applies: n=4, mean ± s.d. In outline: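 New Zealand White rabbits (4 months, n=4/group) had 1 mm3 VX2 tumour blocks implanted in the left liver lobe under ultrasound, followed by i.m. penicillin for 3 days and CT sizing. DSA-guided hepatic arterial infusion delivered PBS, oxaliplatin or test nanoparticles (5 mg/kg), doses converted by body surface area. Tumour SUV was measured by PET/CT before and 7 days after infusion.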

Data set [3] relates to H22 orthotopic liver tumors. Nature of the data set: Mouse orthotopic H22 hepatocellular carcinoma model. It counts as in vivo, BALB/c mice. The gist of the method:
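Female BALB/c mice (6–8 weeks) received 106 log-phase H22 cells in matrix gel, injected into an exteriorised liver lobe via abdominal incision. At ~50 mm3 tumours, groups (n=5) received i.v. PBS (100 μL), 100 μL nanoparticles daily for 6 days, or oxaliplatin 5 mg/kg every two days ×3. Growth was imaged by IVIS after i.p. D-luciferin (200 μL, 15 mg/mL) on days 5, 10, 15. Body weight was recorded.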

The text below walks through data of publication PMC11871924 (International Journal of Nanomedicine, 2025).

BSA, sequence (P02769 25-607): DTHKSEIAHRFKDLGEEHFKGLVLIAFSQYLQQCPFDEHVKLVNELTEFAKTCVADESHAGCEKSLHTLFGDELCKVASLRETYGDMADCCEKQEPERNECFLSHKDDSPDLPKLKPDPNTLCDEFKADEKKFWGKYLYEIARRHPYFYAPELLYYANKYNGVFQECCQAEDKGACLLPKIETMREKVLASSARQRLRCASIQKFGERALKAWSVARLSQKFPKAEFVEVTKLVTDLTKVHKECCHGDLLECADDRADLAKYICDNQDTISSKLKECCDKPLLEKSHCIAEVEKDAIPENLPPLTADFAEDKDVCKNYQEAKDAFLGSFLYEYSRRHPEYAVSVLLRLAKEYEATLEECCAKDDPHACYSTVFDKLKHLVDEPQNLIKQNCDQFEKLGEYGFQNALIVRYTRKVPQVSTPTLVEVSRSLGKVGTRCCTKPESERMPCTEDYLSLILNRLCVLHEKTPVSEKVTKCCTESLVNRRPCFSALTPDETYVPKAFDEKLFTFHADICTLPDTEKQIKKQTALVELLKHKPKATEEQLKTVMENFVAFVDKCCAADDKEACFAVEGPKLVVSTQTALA

Consider Ir(ppy)2-diimi dazole [Ir-diim], for which the “Quenching of BSA Trp-214 fluorescence emission” value in data set [1] is given as “could quench”.
As for `O=C1[O][Pt]2([NH][C@@H]3CCCC[C@H]3[NH]2)[O]C1=O` [oxaliplatin], the “Tumor standardized uptake value (SUV) before treatment” value in data set [2] worked out at 5.44±0.43. Moreover, the “Body weight of some mice during treatment” value in data set [3] (decrease from the initial 20 g, oxaliplatin 5 mg/kg i.v. every two days ×3) turned out to be 13 g. Also, the “Effect on orthotopic tumors (in vivo imaging)” value in data set [3] (mouse orthotopic H22 model, i.v., n=5) is recorded as “effectively inhibited”.
